The results in this text go back to ChEMBL document CHEMBL1145627, “E-ring-modified 7-oxyiminomethyl camptothecins: Synthesis and preliminary in vitro and in vivo biological evaluation” (Bioorg Med Chem Lett, 2008).

Series [1] deals with MKN-28. Description: Antitumor activity against human MKN28 cells xenografted athymic mouse assessed as inhibition of tumor volume at 3 mg/kg, po administered in q4dx4 schedule. It is filed as functional. Put shortly:
(§1)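 Oral dosing on an intermittent q4dx4 schedule in mice bearing MKN-28 gastric carcinoma xenografts. Tumor volume inhibition % is relative to controls. Body weight loss % is the loss induced by drug treatment.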
A general note: In xenograft studies the graft and the host belong to different species.

Series [2] deals with MKN-28. In words: Antitumor activity against human MKN28 cells xenografted athymic mouse assessed as inhibition of tumor volume at 6 mg/kg, po administered in q4dx4 schedule. It is filed as functional. The method in brief: as §1
The test system of series [3] is MKN-28. Description: Antitumor activity against human MKN28 cells xenografted athymic mouse assessed as inhibition of tumor volume at 12 mg/kg, po administered in q4dx4 schedule. It is filed as functional. Put shortly: as §1
For series [4], the system named is Mus musculus. In words: Toxicity in human MKN28 cells xenografted athymic mouse assessed as loss of body weight at 3 mg/kg, po administered in q4dx4 schedule. Further details: dose 3 mg/kg, route oral. It is filed as organism-based, MKN-28. The settings on record: in vivo. The method in brief: as §1
The test system of series [5] is Mus musculus. Description: Toxicity in human MKN28 cells xenografted athymic mouse assessed as loss of body weight at 6 mg/kg, po administered in q4dx4 schedule. The settings on record: in vivo. Further details: dose 6 mg/kg, route oral. It is filed as organism-based, MKN-28. The method in brief:
as §1

Series [6] deals with Mus musculus. Description: Toxicity in human MKN28 cells xenografted athymic mouse assessed as loss of body weight at 12 mg/kg, po administered in q4dx4 schedule. It is filed as organism-based, MKN-28. Further details: dose 12 mg/kg, route oral. The conditions noted are these: in vivo. The method in brief: as §1
Series [7] has as its system Mus musculus. Description: Toxicity in human MKN28 cells xenografted athymic mouse assessed as survival at 3 mg/kg, po administered in q4dx4 schedule. It is filed as organism-based, MKN-28. Set-up: dose 3 mg/kg, route oral. The conditions noted are these: in vivo. The method in brief:
(§2)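 Mice carried subcutaneous human tumor xenografts (CoBa, MKN-28 or Panc-1). They were dosed orally on an intermittent q4dx4 schedule, which was also used to set the maximum tolerated dose. Toxicity was scored as lethal toxicity, given as dead/treated mice. Drug-induced % body weight loss was also recorded.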

The subject of series [8] is Mus musculus. Description: Toxicity in human MKN28 cells xenografted athymic mouse assessed as survival at 6 mg/kg, po administered in q4dx4 schedule. The settings on record: in vivo. Set-up: dose 6 mg/kg, route oral. It is filed as organism-based, MKN-28. The method in brief:
as §2

In series [9] the test system is Mus musculus. Description: Toxicity in human MKN28 cells xenografted athymic mouse assessed as survival at 12 mg/kg, po administered in q4dx4 schedule. It is filed as organism-based, MKN-28. Set-up: dose 12 mg/kg, route oral. The conditions noted are these: in vivo. The method in brief: as §2
The test system of series [10] is PANC-1. In words: Antitumor activity against human Panc1 cells xenografted athymic mouse assessed as inhibition of tumor volume at 14 mg/kg, po administered in q4dx4 schedule. It is filed as functional. Put shortly:
(§3)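 Human tumor xenografts (CoBa colon, MKN-28 gastric, Panc-1 pancreatic) grown subcutaneously in mice. Drug given orally on an intermittent q4dx4 schedule. Read-out is % tumor volume inhibition in treated versus control mice. Complete responses were scored as tumor disappearance lasting at least ten days.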

Series [11] has as its system PANC-1. Description: Antitumor activity against human Panc1 cells xenografted athymic mouse assessed as inhibition of tumor volume at 15 mg/kg, po administered in q4dx4 schedule. It is filed as functional. The method in brief:
as §3

The subject of series [12] is Mus musculus. Description: Toxicity in human Panc1 cells xenografted athymic mouse assessed as loss of body weight at 14 mg/kg, po administered in q4dx4 schedule. It is filed as organism-based, PANC-1. Set-up: dose 14 mg/kg, route oral. The settings on record: in vivo.
The test system of series [13] is Mus musculus. Description: Toxicity in human Panc1 cells xenografted athymic mouse assessed as loss of body weight at 15 mg/kg, po administered in q4dx4 schedule. Further details: dose 15 mg/kg, route oral. It is filed as organism-based, PANC-1. The conditions noted are these: in vivo.
For series [14], the system named is Mus musculus. In words: Toxicity in human Panc1 cells xenografted athymic mouse assessed as survival at 14 mg/kg, po administered in q4dx4 schedule. It is filed as organism-based, PANC-1. Further details: dose 14 mg/kg, route oral. The settings on record: in vivo. Put shortly: as §2
The test system of series [15] is NCI-H460. In words: Antiproliferative activity against human H460 cells after 1 hr of drug exposure measured after 72 hrs. It is filed as functional, cell-based. Put shortly: (§4)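 Growth inhibition after 1-h drug exposure; IC50 is the concentration giving 50% reduction of cell growth versus untreated controls. Values are means ± SD from at least three experiments.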

Series [16] has as its system HT-29. Description: Antiproliferative activity against human HT29 cells after 1 hr of drug exposure measured after 72 hrs. It is filed as functional, cell-based. Put shortly:
as §4

Series [17] relates to HT-29. Description: Antiproliferative activity against BCRP overexpressing mitoxantrone-resistant human HT29 cells after 1 hr of drug exposure measured after 72 hrs. It is filed as functional, cell-based. The method in brief:
as §4

Series [18] has as its system HT-29. In words: Resistant index, ratio of IC50 for BCRP overexpressing mitoxantrone-resistant human HT29 cells to IC50 for human HT29 cells. It is filed as functional. The method in brief: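 Resistance index in HT29/mit, the BCRP-overexpressing subline. IC50 values come from the 1-h exposure growth inhibition assay, as 50% growth reduction versus untreated controls.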

Series [19] is described as follows: Antitumor activity against human CoBa cells xenografted athymic mouse assessed as inhibition of tumor volume at 15 mg/kg, po administered in q4dx4 schedule. It is filed as functional. The method in brief: as §3
Series [20] deals with Mus musculus. Description: Toxicity in human CoBa cells xenografted athymic mouse assessed as loss of body weight at 15 mg/kg, po administered in q4dx4 schedule. It is filed as organism-based. Further details: dose 15 mg/kg, route oral. The settings on record: in vivo. The method in brief: (§5)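 Mice bearing subcutaneous CoBa colon carcinoma were treated on a q4dx4 schedule, orally or, for CPT11, at 50 mg/kg. Body weight loss % is the loss induced by drug treatment.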

Series [21] deals with Mus musculus. Description: Toxicity in human CoBa cells xenografted athymic mouse assessed as loss of body weight at 20 mg/kg, po administered in q4dx4 schedule. The settings on record: in vivo. It is filed as organism-based. Further details: dose 20 mg/kg, route oral. Put shortly: as §5
The test system of series [22] is Mus musculus. Description: Toxicity in human CoBa cells xenografted athymic mouse assessed as survival at 15 mg/kg, po administered in q4dx4 schedule. The conditions noted are these: in vivo. It is filed as organism-based. Set-up: dose 15 mg/kg, route oral. Put shortly:
as §2

Series [23] is described as follows: Toxicity in po dosed human MKN28 cells xenografted athymic mouse administered in q4dx4 schedule. It is filed as organism-based, MKN-28. The settings on record: in vivo.
The subject of series [24] is NCI-H460. In words: Antiproliferative activity against human H460 cells after 2 hrs of drug exposure measured after 72 hrs. It is filed as functional, cell-based. Put shortly:
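Growth inhibition with IC50 taken after 2-h drug exposure, as the concentration giving 50% reduction of cell growth versus untreated controls.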

Series [25] can be described thus: Antitumor activity against human CoBa cells xenografted in athymic mouse assessed as inhibition of tumor volume at 2 mg/kg, po administered in q4dx4 schedule. It is filed as functional. Put shortly:
as §3

Series [26] concerns Mus musculus. Description: Toxicity in human CoBa cells xenografted athymic mouse assessed as loss of body weight at 2 mg/kg, po administered in q4dx4 schedule. It is filed as organism-based. Further details: dose 2 mg/kg, route oral. The settings on record: in vivo. The method in brief: as §5
The test system of series [27] is Mus musculus. Description: Toxicity in human CoBa cells xenografted athymic mouse assessed as survival at 2 mg/kg, po administered in q4dx4 schedule. The settings on record: in vivo. It is filed as organism-based. Further details: dose 2 mg/kg, route oral. The method in brief: as §2

Regarding `CCC1(O)CC(=O)OCc2c1cc1n(c2=O)Cc2c-1nc1ccccc1c2/C=N/OC(C)(C)C` (racemic), the inhibition in vivo (commonly the change of the read-out against control, counted positive when it falls) at 3 mg/kg in the series on MKN-28 [1] was 71%. Also, the inhibition in vivo at 6 mg/kg in the series with MKN-28 [2] was 47%. For the same molecule, the inhibition in vivo at 12 mg/kg with MKN-28 [3] was determined as 81%. For the same molecule, the Activity with Mus musculus [4] is reported as 0%; in the series on Mus musculus [5], 0%; with Mus musculus [6] it was 2%; in the series on Mus musculus [7], “Non-toxic”; in the series with Mus musculus [8] it was “Non-toxic”; in the series with Mus musculus [9] it was “Non-toxic”. Also, the Activity is given as 5% in the series on Mus musculus [12]; 16% in the series with Mus musculus [13]; “Non-toxic” in the series with Mus musculus [14]; 21% in the series with Mus musculus [20]; 18% in the series with Mus musculus [21]; “Non-toxic” in the series on Mus musculus [22]. Further, the LCK in the series on PANC-1 [10] was 1.4; in the series with PANC-1 [11], 1.6; in series [19], 1.3. The inhibition in vivo at 14 mg/kg with PANC-1 [10] (Mus musculus, PANC-1) was 99%. Also, the IC50 (as a rule, the point on the concentration scale where inhibition reaches its midpoint) came out at 36.8 nM in the series on NCI-H460 [15], 41 nM in the series on HT-29 [16] and 560 nM in the series on HT-29 [17]. In addition, in the series with HT-29 [18], the “Ratio IC50” value stood at 14. Besides, the inhibition in vivo at 15 mg/kg in series [19] (Homo sapiens, CoBa) was found to be 95%. In series [23], this molecule registered an MTD of 12 mg/kg.

For `CCc1c2c(nc3ccc(O)cc13)-c1cc3c(c(=O)n1C2)COC(=O)[C@]3(O)CC` [7-ETHYL-10-HYDROXYCAMPTOTHECIN], the IC50 in the series on NCI-H460 [15] came out at 220 nM; in the series on HT-29 [16], 670 nM; in the series on HT-29 [17] it was 11500 nM. The “Ratio IC50” value in the series with HT-29 [18] is 17.

As for `CC[C@@]1(O)C(=O)OCc2c1cc1n(c2=O)Cc2cc3ccccc3nc2-1` [CAMPTOTHECIN], the 50% inhibitory concentration (IC50) with NCI-H460 [15] turned out to be 180 nM; in the series with HT-29 [16] it was 3160 nM; in the series on HT-29 [17], 8810 nM. Also, in the series on HT-29 [18], the “Ratio IC50” value is 2.8.

Regarding `CC[C@@]1(O)C(=O)OCc2c1cc1n(c2=O)Cc2c-1nc1ccccc1c2/C=N/OC(C)(C)C` [GIMATECAN], the IC50 in the series with NCI-H460 [15] was 20 nM; with NCI-H460 [24], 15 nM; in the series with HT-29 [16], 56 nM; in the series with HT-29 [17], 70 nM. Moreover, the “Ratio IC50” value in the series on HT-29 [18] turned out to be 1.2. The LCK in series [25] stood at 1.1. In series [25] (Homo sapiens, CoBa), the inhibition in vivo at 2 mg/kg is 90%. Besides, the Activity is 18% with Mus musculus [26] and “Non-toxic” in the series on Mus musculus [27].

In the case of `CC[C@@]1(O)CC(=O)OCc2c1cc1n(c2=O)Cc2cc3ccccc3nc2-1` [HOMOCAMPTOTHECIN], the IC50 with NCI-H460 [15] is 49.6 nM; in the series with HT-29 [16] it was 440 nM; in the series with HT-29 [17], 8550 nM. Moreover, the “Ratio IC50” value with HT-29 [18] came to 19.

As for `CC[C@@]1(O)C(=O)OCc2c1cc1n(c2=O)Cc2cc3c(CN(C)C)c(O)ccc3nc2-1` [TOPOTECAN], the IC50 with HT-29 [16] amounted to 1350 nM; in the series on HT-29 [17], 46300 nM. Moreover, the “Ratio IC50” value in the series with HT-29 [18] turned out to be 34.
